Laboratory results taken from ChEMBL document CHEMBL2380298, “Synthesis and antimicrobial activity of novel amphiphilic aromatic amino alcohols” (2013).

Key:
Format in all cases: functional
[1] = system: Staphylococcus epidermidis; test: Antimicrobial activity against Staphylococcus epidermidis ATCC 12228 by broth dilution method; conditions: for MIC: Staphylococcus epidermidis, ATCC 12228
Staphylococcus aureus [2] = test: Antimicrobial activity against Staphylococcus aureus ATCC 29213 by broth dilution method; conditions: for MIC: Staphylococcus aureus, ATCC 29213
Staphylococcus aureus [3] = test: Bactericidal activity against methicillin-resistant Staphylococcus aureus clinical isolate 264 after 24 hrs; conditions: isolate 264, 24 h
In short: (§1)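 Bactericidal concentration: 0.1 ml from wells at the MIC dilution and the dilutions on either side was streaked onto tryptic soy agar and incubated 24 h. It was taken as the lowest drug concentration giving no growth (100% killing).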

Staphylococcus aureus [4] = test: Bactericidal activity against methicillin-resistant Staphylococcus aureus clinical isolate 260 after 24 hrs; conditions: isolate 260, 24 h; in short: as §1
Staphylococcus aureus [5] = test: Bactericidal activity against methicillin-resistant Staphylococcus aureus clinical isolate 259 after 24 hrs; conditions: isolate 259, 24 h; in short: as §1
Staphylococcus aureus [6] = test: Bactericidal activity against methicillin-resistant Staphylococcus aureus clinical isolate 257 after 24 hrs; conditions: isolate 257, 24 h; in short: as §1
Staphylococcus aureus [7] = test: Bactericidal activity against methicillin-resistant Staphylococcus aureus clinical isolate 255 after 24 hrs; conditions: isolate 255, 24 h; in short: as §1
Staphylococcus aureus [8] = test: Bactericidal activity against methicillin-resistant Staphylococcus aureus clinical isolate 238 after 24 hrs; conditions: isolate 238, 24 h; in short: as §1
Staphylococcus aureus [9] = test: Bactericidal activity against methicillin-resistant Staphylococcus aureus clinical isolate 237 after 24 hrs; conditions: isolate 237, 24 h; in short: as §1
Staphylococcus aureus [10] = test: Bactericidal activity against methicillin-resistant Staphylococcus aureus clinical isolate 236 after 24 hrs; conditions: isolate 236, 24 h; in short: as §1
Staphylococcus aureus [11] = test: Bactericidal activity against methicillin-resistant Staphylococcus aureus clinical isolate 235 after 24 hrs; conditions: isolate 235, 24 h; in short: as §1
Staphylococcus aureus [12] = test: Bactericidal activity against methicillin-resistant Staphylococcus aureus clinical isolate 232 after 24 hrs; conditions: isolate 232, 24 h; in short: as §1
Staphylococcus aureus [13] = test: Bactericidal activity against methicillin-resistant Staphylococcus aureus clinical isolate 231 after 24 hrs; conditions: isolate 231, 24 h; in short: as §1
Staphylococcus aureus [14] = test: Bactericidal activity against methicillin-resistant Staphylococcus aureus clinical isolate 212 after 24 hrs; conditions: isolate 212, 24 h; in short: as §1
Staphylococcus aureus [15] = test: Bactericidal activity against methicillin-resistant Staphylococcus aureus clinical isolate 178 after 24 hrs; conditions: isolate 178, 24 h; in short: as §1
Escherichia coli [16] = test: Bactericidal activity against Escherichia coli ATCC 11229 after 24 hrs; conditions: ATCC 11229, 24 h
In short: (§2)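 MBC: after MIC determination, 0.1 ml from the MIC well and from two dilutions either side streaked on tryptic soy agar, incubated 24 h; MBC taken as lowest concentration giving no growth (100% kill).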

[17] = system: Staphylococcus epidermidis; test: Bactericidal activity against Staphylococcus epidermidis ATCC 12228 after 24 hrs; conditions: ATCC 12228, 24 h; in short: as §2
Staphylococcus aureus [18] = test: Bactericidal activity against Staphylococcus aureus ATCC 29213 after 24 hrs; conditions: ATCC 29213, 24 h; in short: as §1
Candida parapsilosis = test: Antimicrobial activity against Candida parapsilosis ATCC 90030 by broth dilution method; conditions: Lodderomyces parapsilosis
Nakaseomyces glabratus = test: Antimicrobial activity against Candida glabrata ATCC 18804 by broth dilution method
Candida albicans = test: Antimicrobial activity against Candida albicans ATCC 22019 by broth dilution method
Candida tropicalis = test: Antimicrobial activity against Candida tropicalis ATCC 750 by broth dilution method
Staphylococcus aureus [19] = test: Antimicrobial activity against methicillin-resistant Staphylococcus aureus clinical isolate by broth dilution method; conditions: for MIC50 / MIC90: Staphylococcus aureus
Staphylococcus aureus [20] = test: Antimicrobial activity against methicillin-resistant Staphylococcus aureus clinical isolate 264 by broth dilution method
Staphylococcus aureus [21] = test: Antimicrobial activity against methicillin-resistant Staphylococcus aureus clinical isolate 260 by broth dilution method
Staphylococcus aureus [22] = test: Antimicrobial activity against methicillin-resistant Staphylococcus aureus clinical isolate 257 by broth dilution method
Staphylococcus aureus [23] = test: Antimicrobial activity against methicillin-resistant Staphylococcus aureus clinical isolate 259 by broth dilution method
Staphylococcus aureus [24] = test: Antimicrobial activity against methicillin-resistant Staphylococcus aureus clinical isolate 238 by broth dilution method
Staphylococcus aureus [25] = test: Antimicrobial activity against methicillin-resistant Staphylococcus aureus clinical isolate 255 by broth dilution method
Staphylococcus aureus [26] = test: Antimicrobial activity against methicillin-resistant Staphylococcus aureus clinical isolate 237 by broth dilution method
Staphylococcus aureus [27] = test: Antimicrobial activity against methicillin-resistant Staphylococcus aureus clinical isolate 236 by broth dilution method
Staphylococcus aureus [28] = test: Antimicrobial activity against methicillin-resistant Staphylococcus aureus clinical isolate 235 by broth dilution method
Staphylococcus aureus [29] = test: Antimicrobial activity against methicillin-resistant Staphylococcus aureus clinical isolate 232 by broth dilution method
Staphylococcus aureus [30] = test: Antimicrobial activity against methicillin-resistant Staphylococcus aureus clinical isolate 227 by broth dilution method
Staphylococcus aureus [31] = test: Antimicrobial activity against methicillin-resistant Staphylococcus aureus clinical isolate 231 by broth dilution method
Staphylococcus aureus [32] = test: Antimicrobial activity against methicillin-resistant Staphylococcus aureus clinical isolate 225 by broth dilution method
Staphylococcus aureus [33] = test: Antimicrobial activity against methicillin-resistant Staphylococcus aureus clinical isolate 215 by broth dilution method
Staphylococcus aureus [34] = test: Antimicrobial activity against methicillin-resistant Staphylococcus aureus clinical isolate 218 by broth dilution method
Staphylococcus aureus [35] = test: Antimicrobial activity against methicillin-resistant Staphylococcus aureus clinical isolate 212 by broth dilution method
Staphylococcus aureus [36] = test: Antimicrobial activity against methicillin-resistant Staphylococcus aureus clinical isolate 207 by broth dilution method
Staphylococcus aureus [37] = test: Antimicrobial activity against methicillin-resistant Staphylococcus aureus clinical isolate 205 by broth dilution method
Staphylococcus aureus [38] = test: Antimicrobial activity against methicillin-resistant Staphylococcus aureus clinical isolate 195 by broth dilution method
Staphylococcus aureus [39] = test: Antimicrobial activity against methicillin-resistant Staphylococcus aureus clinical isolate 178 by broth dilution method
Staphylococcus aureus [40] = test: Antimicrobial activity against methicillin-resistant Staphylococcus aureus clinical isolate 176 by broth dilution method
Pseudomonas aeruginosa = test: Antimicrobial activity against Pseudomonas aeruginosa ATCC 27853 by broth dilution method
Escherichia coli [41] = test: Antimicrobial activity against Escherichia coli ATCC 11229 by broth dilution method; conditions: for MIC: Escherichia coli, ATCC 11229
Staphylococcus aureus [42] = test: Bactericidal activity against methicillin-resistant Staphylococcus aureus clinical isolate 176 after 24 hrs; conditions: isolate 176, 24 h; in short: as §1

CCCCCCCCCCOc1ccc(CNC(CO)(CO)CO)cc1.Cl was tested, and the “-logMIC” value [1] was 5, the MIC [1] was 4 mg/L and the “-logMIC” value (Staphylococcus aureus [2]) was 4.7. For the same molecule, the MIC (Staphylococcus aureus [2]) was 8 mg/L, the MBC (Staphylococcus aureus [3]) was 2 mg/L and the MBC (Staphylococcus aureus [4]) was 16 mg/L. It also gave an MBC (Staphylococcus aureus [5]) of 4 mg/L, an MBC (Staphylococcus aureus [6]) of 8 mg/L and an MBC (Staphylococcus aureus [7]) of 8 mg/L. The MBC (Staphylococcus aureus [8]) was 8 mg/L, the MBC (Staphylococcus aureus [9]) was 16 mg/L and the MBC (Staphylococcus aureus [10]) was 4 mg/L. The MBC (Staphylococcus aureus [11]) was 4 mg/L, the MBC (Staphylococcus aureus [12]) was 32 mg/L and the MBC (Staphylococcus aureus [13]) was 8 mg/L. The MBC (Staphylococcus aureus [14]) was 128 mg/L, the MBC (Staphylococcus aureus [15]) was 128 mg/L and the MBC (Escherichia coli [16]) was 32 mg/L. The MBC [17] was 8 mg/L, the MBC (Staphylococcus aureus [18]) was 8 mg/L and the MIC (Candida parapsilosis) was 8 mg/L. It also gave an MIC (Nakaseomyces glabratus) of 2 mg/L, an MIC (Candida albicans) of 4 mg/L and an MIC (Candida tropicalis) of 8 mg/L. For the same molecule, the “-logMIC” value (Staphylococcus aureus [19]) was 4.842, the MIC50 (Staphylococcus aureus [19]) was 8 mg/L and the MIC90 (Staphylococcus aureus [19]) was 8 mg/L. For the same molecule, the MIC (Staphylococcus aureus [20]) was 2 mg/L, the MIC (Staphylococcus aureus [21]) was 8 mg/L and the MIC (Staphylococcus aureus [22]) was 4 mg/L. It also gave an MIC (Staphylococcus aureus [23]) of 4 mg/L, an MIC (Staphylococcus aureus [24]) of 8 mg/L and an MIC (Staphylococcus aureus [25]) of 4 mg/L. It also gave an MIC (Staphylococcus aureus [26]) of 16 mg/L, an MIC (Staphylococcus aureus [27]) of 4 mg/L and an MIC (Staphylococcus aureus [28]) of 4 mg/L. For the same molecule, the MIC (Staphylococcus aureus [29]) was 16 mg/L, the MIC (Staphylococcus aureus [30]) was 4 mg/L and the MIC (Staphylococcus aureus [31]) was 8 mg/L. It also gave an MIC (Staphylococcus aureus [32]) of 8 mg/L, an MIC (Staphylococcus aureus [33]) of 4 mg/L and an MIC (Staphylococcus aureus [34]) of 4 mg/L. The MIC (Staphylococcus aureus [35]) was 8 mg/L, the MIC (Staphylococcus aureus [36]) was 8 mg/L and the MIC (Staphylococcus aureus [37]) was 8 mg/L. It also gave an MIC (Staphylococcus aureus [38]) of 8 mg/L, an MIC (Staphylococcus aureus [39]) of 8 mg/L and an MIC (Staphylococcus aureus [40]) of 8 mg/L. The MIC (Pseudomonas aeruginosa) was 16 mg/L, the “-logMIC” value (Escherichia coli [41]) was 4.1 and the MIC (Escherichia coli [41]) was 32 mg/L.

CCCCCCCCCCCCOc1ccc(CNC(CO)(CO)CO)cc1.Cl was tested, and the “-logMIC” value [1] was 4.73, the MIC [1] was 8 mg/L and the MIC (Staphylococcus aureus [2]) was 8 mg/L. For the same molecule, the MBC (Staphylococcus aureus [3]) was 8 mg/L, the MBC (Staphylococcus aureus [4]) was 4 mg/L and the MBC (Staphylococcus aureus [5]) was 16 mg/L. It also gave an MBC (Staphylococcus aureus [6]) of 16 mg/L, an MBC (Staphylococcus aureus [7]) of 16 mg/L and an MBC (Staphylococcus aureus [8]) of 4 mg/L. It also gave an MBC (Staphylococcus aureus [9]) of 4 mg/L, an MBC (Staphylococcus aureus [10]) of 8 mg/L and an MBC (Staphylococcus aureus [11]) of 32 mg/L. It also gave an MBC (Staphylococcus aureus [12]) of 16 mg/L, an MBC (Staphylococcus aureus [13]) of 4 mg/L and an MBC (Staphylococcus aureus [14]) of 128 mg/L. For the same molecule, the MBC (Staphylococcus aureus [42]) was 128 mg/L, the MBC [17] was 8 mg/L and the MBC (Staphylococcus aureus [18]) was 8 mg/L. For the same molecule, the MIC (Candida parapsilosis) was 4 mg/L, the MIC (Nakaseomyces glabratus) was 2 mg/L and the MIC (Candida albicans) was 4 mg/L. For the same molecule, the MIC (Candida tropicalis) was 8 mg/L, the “-logMIC” value (Staphylococcus aureus [19]) was 4.842 and the MIC50 (Staphylococcus aureus [19]) was 4 mg/L. It also gave an MIC90 (Staphylococcus aureus [19]) of 8 mg/L, an MIC (Staphylococcus aureus [20]) of 4 mg/L and an MIC (Staphylococcus aureus [21]) of 4 mg/L. For the same molecule, the MIC (Staphylococcus aureus [22]) was 16 mg/L, the MIC (Staphylococcus aureus [23]) was 4 mg/L and the MIC (Staphylococcus aureus [24]) was 4 mg/L. The MIC (Staphylococcus aureus [25]) was 4 mg/L, the MIC (Staphylococcus aureus [26]) was 4 mg/L and the MIC (Staphylococcus aureus [27]) was 4 mg/L. It also gave an MIC (Staphylococcus aureus [28]) of 4 mg/L, an MIC (Staphylococcus aureus [29]) of 8 mg/L and an MIC (Staphylococcus aureus [30]) of 4 mg/L. It also gave an MIC (Staphylococcus aureus [31]) of 4 mg/L, an MIC (Staphylococcus aureus [32]) of 8 mg/L and an MIC (Staphylococcus aureus [33]) of 8 mg/L. It also gave an MIC (Staphylococcus aureus [34]) of 4 mg/L, an MIC (Staphylococcus aureus [35]) of 8 mg/L and an MIC (Staphylococcus aureus [36]) of 4 mg/L. For the same molecule, the MIC (Staphylococcus aureus [37]) was 8 mg/L, the MIC (Staphylococcus aureus [38]) was 8 mg/L and the MIC (Staphylococcus aureus [39]) was 8 mg/L. The MIC (Staphylococcus aureus [40]) was 8 mg/L, the MIC (Pseudomonas aeruginosa) was greater than 256 mg/L and the MIC (Escherichia coli [41]) was greater than 256 mg/L.
